Measured values: ChEMBL document CHEMBL1138119, “Extremely potent orally active benzo[g]quinoline analogue of the dopaminergic prodrug: 1-propyl-trans-2,3,4,4a,5,7,8,9,10,10a-decahydro-1H-benzo-[g]quinolin-6-one [corrected]” (2006)
Activity calls are given as the source filed them. No cut-off for these calls is given here.

Columns and labels:
[1] = target: D(1A) dopamine receptor (Rattus norvegicus) (UniProt P18901); assay: Displacement of [3H]SCH-23390 from dopamine D1 receptor in rat corpus striatum membrane at 100nM; format: cell membranes
[2] = target: D(2) dopamine receptor (Rattus norvegicus) (UniProt P61169); assay: Displacement of [3H]spiperone from dopamine D2 receptor in rat corpus striatum membrane at 100nM; format: cell membranes
How it was run: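 Inhibition of [3H]spiperone binding (0.50 nM; Kd 0.20 nM) to dopamine receptors in rat corpus striatum membranes, in vitro. Displacement was measured at a single fixed test concentration.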

[3] = target: D(3) dopamine receptor (Homo sapiens) (UniProt P35462); assay: Displacement of [3H]spiperone from human dopamine D3 receptor expressed in CHO cells at 50nM; format: cell-based
How it was run: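 CHO membranes with cloned human D3 (26 µg protein) in 25 mM Tris-HCl pH 7.4, 6.0 mM MgCl2, 1.0 mM EDTA. […] Incubated 60 min at 25 °C, filtered on PEI-treated GF/C, and counted by scintillation. Measured at a single test concentration.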

[4] = target: T1, D(4) dopamine receptor (Homo sapiens) (UniProt P21917); assay: Displacement of [3H]nemonapride from human dopamine D4 receptor at 50nM
T1 sequence (whole entry): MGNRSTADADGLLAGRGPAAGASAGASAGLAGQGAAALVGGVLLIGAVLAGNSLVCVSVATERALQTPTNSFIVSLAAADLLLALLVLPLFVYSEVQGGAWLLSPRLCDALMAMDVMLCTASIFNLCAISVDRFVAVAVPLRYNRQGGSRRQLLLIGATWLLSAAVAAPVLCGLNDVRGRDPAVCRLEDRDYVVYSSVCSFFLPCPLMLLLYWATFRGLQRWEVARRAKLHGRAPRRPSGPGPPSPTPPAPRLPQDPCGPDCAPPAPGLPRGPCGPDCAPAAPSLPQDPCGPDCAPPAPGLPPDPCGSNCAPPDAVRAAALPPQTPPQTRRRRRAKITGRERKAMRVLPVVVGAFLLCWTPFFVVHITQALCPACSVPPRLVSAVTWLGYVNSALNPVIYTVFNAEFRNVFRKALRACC
How it was run: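 Inhibition of [3H]nemonapride binding (0.50 nM; Kd 0.20 nM) to cloned human D4 receptors, in vitro. Displacement was measured at a single fixed test concentration.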

Rattus norvegicus [5] = assay: Effect on striatal dopamine release in rat at 1umol/kg, sc; format: functional, organism-based
How it was run: (§1)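 Striatal microdialysis in freely moving rats, done by a previously described procedure. Doses were given sc or po. Dopamine levels are expressed relative to basal dopamine levels, as mean (SEM) from four rats.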

Rattus norvegicus [6] = assay: Decrease in striatal dopamine levels in rat at 1 nmol/kg, sc; format: functional; design: scale not given: the % may be the effect or the level left; how it was run: as §1
Rattus norvegicus [7] = assay: Decrease in striatal dopamine levels in rat at 10 nmol/kg, sc; format: functional; design: scale not given: the % may be the effect or the level left; how it was run: as §1
Rattus norvegicus [8] = assay: Decrease in striatal dopamine levels in rat at 10 nmol/kg, po; format: functional; design: scale not given: the % may be the effect or the level left; how it was run: as §1
Rattus norvegicus [9] = assay: Decrease in striatal dopamine levels in rat at 3 nmol/kg, po; format: functional; design: scale not given: the % may be the effect or the level left; how it was run: as §1
Rattus norvegicus [10] = assay: Decrease in striatal dopamine levels in rat at 3 nmol/kg, sc; format: functional; design: scale not given: the % may be the effect or the level left; how it was run: as §1

D(2) dopamine receptor (Rattus norvegicus), sequence (P61169 whole entry): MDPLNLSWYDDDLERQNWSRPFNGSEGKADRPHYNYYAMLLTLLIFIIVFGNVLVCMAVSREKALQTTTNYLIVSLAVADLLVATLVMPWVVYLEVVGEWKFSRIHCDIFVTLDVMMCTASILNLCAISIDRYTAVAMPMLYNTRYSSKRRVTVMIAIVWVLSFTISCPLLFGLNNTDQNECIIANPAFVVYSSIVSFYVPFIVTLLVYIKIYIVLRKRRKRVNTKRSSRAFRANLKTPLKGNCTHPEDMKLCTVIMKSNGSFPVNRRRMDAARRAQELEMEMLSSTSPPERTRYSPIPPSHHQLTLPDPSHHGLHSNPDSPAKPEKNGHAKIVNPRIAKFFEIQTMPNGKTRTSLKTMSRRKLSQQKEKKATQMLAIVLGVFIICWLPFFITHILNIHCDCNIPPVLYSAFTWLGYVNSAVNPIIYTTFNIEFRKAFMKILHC
D(3) dopamine receptor (Homo sapiens), sequence (P35462 whole entry): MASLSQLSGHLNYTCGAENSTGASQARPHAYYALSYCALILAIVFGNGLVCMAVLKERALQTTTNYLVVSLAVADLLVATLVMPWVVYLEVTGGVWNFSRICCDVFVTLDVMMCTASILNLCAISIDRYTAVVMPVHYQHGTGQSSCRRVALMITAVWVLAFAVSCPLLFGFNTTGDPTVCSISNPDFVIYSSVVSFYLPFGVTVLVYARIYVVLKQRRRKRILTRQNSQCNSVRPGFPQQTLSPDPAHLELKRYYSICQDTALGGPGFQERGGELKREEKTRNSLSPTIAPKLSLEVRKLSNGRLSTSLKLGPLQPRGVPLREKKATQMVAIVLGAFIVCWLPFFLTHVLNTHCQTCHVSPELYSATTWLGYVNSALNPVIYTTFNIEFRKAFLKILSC
D(1A) dopamine receptor (Rattus norvegicus), sequence (P18901 whole entry): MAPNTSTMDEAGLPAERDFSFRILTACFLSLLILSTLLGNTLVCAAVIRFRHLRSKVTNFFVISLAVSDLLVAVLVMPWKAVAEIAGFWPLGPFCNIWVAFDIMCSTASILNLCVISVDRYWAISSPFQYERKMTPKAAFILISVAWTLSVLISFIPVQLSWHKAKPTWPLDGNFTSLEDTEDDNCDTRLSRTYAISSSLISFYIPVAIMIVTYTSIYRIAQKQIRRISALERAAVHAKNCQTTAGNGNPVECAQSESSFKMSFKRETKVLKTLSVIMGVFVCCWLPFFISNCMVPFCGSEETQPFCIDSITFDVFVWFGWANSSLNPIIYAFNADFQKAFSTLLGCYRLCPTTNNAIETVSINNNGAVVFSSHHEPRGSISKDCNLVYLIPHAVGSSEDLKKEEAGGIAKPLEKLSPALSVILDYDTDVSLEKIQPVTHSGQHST

Row | Structure (SMILES) | Activity [1] [%] | Activity [2] [%] | Activity [3] [%] | Activity [4] [%] | Activity (Rattus norvegicus [5]) | Activity (Rattus norvegicus [6]) [%] | Activity (Rattus norvegicus [7]) [%] | Activity (Rattus norvegicus [8]) [%] | Activity (Rattus norvegicus [9]) [%] | Activity (Rattus norvegicus [10]) [%]
1 | CCCN1CCCC2CC3=C(CCCC3=O)CC21 (single isomer, unassigned; (+)) | 7 | 3 | 28 | -19 | inactive | – | – | – | – | –
2 | CCCN1CCCC2CC3=C(CCCC3=O)CC21 (single isomer, unassigned; (-)) [listing 1 of 2 here] | -1 | 15 | 23 | -4 | – | – | – | – | – | –
3 | CCCN1CCCC2CC3=C(CCCC3=O)CC21 (single isomer, unassigned; (-)) [listing 2 of 2 here] | – | – | – | – | – | 20 | 20 | 60 | 45 | 20
